Laboratory results from paper PMC2854012 (Cancer chemotherapy and pharmacology, 2009).
Entries after “also recorded” stand apart in the source; their conditions may differ.

How the values were obtained:
[1] = system: insulin-stimulated glucose transport; settings: cited from earlier work
[2] = system: patients with refractory neoplasms; settings: cited from earlier work
protein kinase C = settings: cited from earlier work
[3] = system: patients with advanced malignancies; assay: Phase I safety and toxicity, DLT and MTD of UCN-01 with prednisone; assay type: in vivo, human
In short: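 Open-label single-arm escalation with 3-6 patients per level. Test compound by continuous IV infusion, 72 h (days 3-5) in cycle 1, then 36 h from day 3; levels 17, 24, 34 mg/m2/24 h. Oral glucocorticoid 60 mg/m2/day, days 1-5; 28-day cycles. Graded by NCI CTC v2.0. DLT: grade 3-4 non-hematologic (separate hyperglycemia rules), grade 4 granulocytopenia or thrombocytopenia. MTD: ≤1 of 6 with DLT.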

[4] = system: patients with advanced malignancies; assay: Tumor response by RECIST in the phase I trial of UCN-01 with prednisone; assay type: in vivo, human; settings: 15 patients
In short: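 Tumor response assessed radiographically every two cycles by RECIST. Patients received continuous IV test compound (72 h in cycle 1, 36 h thereafter) plus oral glucocorticoid 60 mg/m2/day on days 1-5, in 28-day cycles.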

[5] = Plasma pharmacokinetics of UCN-01 in patients; assay type: in vivo, human
In short: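 Heparinized blood drawn in cycle 1 before dosing, 12, 24, 48 and 72 h after infusion start, and 12, 24 and 48 h after infusion end. Cycle 2 sampled pre-dose, at 36 h and 24 h post-end. Plasma spun 1200 x g, 5 min, 4°C, stored -80°C; assayed by HPLC-UV. Noncompartmental analysis: Cmax by inspection; λz from ≥3 terminal points; t1/2 = 0.693/λz; linear-trapezoidal AUC extrapolated by Ct/λz; CL = dose/AUC.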

[6] = 15 patients, 55 courses, with prednisone
[7] = drug-related adverse events, 15 patients, all dose levels

SMILES: CN[C@@H]1C[C@H]2O[C@@](C)([C@@H]1OC)n1c3ccccc3c3c4c(c5c6ccccc6n2c5c31)C(=O)NC4 [Staurosporine]
- effect on insulin-stimulated glucose transport [1]: inhibit insulin-stimulated glucose transport

SMILES: CN[C@@H]1C[C@H]2O[C@@](C)([C@@H]1OC)n1c3ccccc3c3c4c(c5c6ccccc6n2c5c31)C(=O)N[C@@H]4O [UCN-01, 7-hydroxy staurosporine]
- toxicity at the dose level above the single-agent MTD ([2]; 159 mg/m^2 over 72 h): grade 4 hyperglycemia and vomiting
- MTD, single agent, cycle 1 ([2]; over 72h, same schedule): 127.5 mg/m^2
- duration of prolonged disease stabilization ([2]; patient with alk-positive anaplastic large-cell lymphoma): > 2.5 years
- partial response ([2]; patient with melanoma): One partial response
- "free" UCN-01 levels at the end of infusion ([2]; supernatant of ultracentrifuged plasma, 24 mg/m^2/day for 3 days): 200 to 600 nmol/L
- MTD, single agent, subsequent cycles ([2]; total dose administered over 36 h): 63 mg/m^2
- IC50 (protein kinase C): 4 to 30 nM
- cumulative toxicities [3, 6]: no cumulative toxicities
- grade 4 adverse events [3, 6]: no grade 4 adverse events
- patients developing some grade of hyperglycemia ([3]; 15 patients, with prednisone): All patients
- MTD and recommended phase II dose, cycle 2 and beyond ([3]; CIV over 36 h, with prednisone 60 mg/m^2/day for 5 days every cycle): 36 mg/m^2/cycle
- reduction in the maximum dose of UCN-01 that could be safely administered ([3]; combination with prednisone versus single agent on the same schedule): 44%
- DLTs ([3]; dose level 2 (72 mg/m^2 total dose over 72 h for cycle 1 followed by 36 mg/m^2/cycle), six patients): without any DLTs
- grade 3 hyperglycemia, patients ([3]; dose level 3 (102 mg/m^2 total dose over 72 h for cycle 1 followed by 51 mg/m^2/cycle)): three
- DLT: grade 3 hypophosphatemia during cycle 1, patients ([3]; dose level 3 (102 mg/m^2 total dose over 72 h for cycle 1 followed by 51 mg/m^2/cycle), six patients): Two of the six patients
- Anemia grade 2, No. of patients [3, 7]: 2 (1)
- Headache grade 2, No. of patients [3, 7]: 2 (1)
- Hyperglycemia grade 2, No. of patients [3, 7]: 2 (9)
- Hypoalbuminemia grade 2, No. of patients [3, 7]: 2 (2)
- Hyponatremia grade 3, No. of patients [3, 7]: 3 (1)
- Hypophosphatemia grade 2, No. of patients [3, 7]: 2 (6)
- Hypophosphatemia grade 3, No. of patients [3, 7]: 3 (4)
- Leucopenia grade 2, No. of patients [3, 7]: 2 (1)
- Leucopenia grade 3, No. of patients [3, 7]: 3 (1)
- Neutropenia grade 2, No. of patients [3, 7]: 2 (1)
- Rash/desquamation grade 2, No. of patients [3, 7]: 2 (1)
- Visual (photophobia) grade 2, No. of patients [3, 7]: 2 (1)
- MTD and recommended phase II dose, cycle 1 ([3]; total dose CIV over 72 h, with prednisone 60 mg/m^2/day for 5 days every cycle): 72 mg/m^2
- GI toxicity ([3]; with prednisone): did not observe any significant GI toxicity
- pulmonary toxicity ([3]; with prednisone): did not observe any pulmonary toxicity
- patients with stable disease for longer than two cycles [4]: five
- response as defined by RECIST criteria [4]: No objective responses; also recorded: None of the 15 patients had a response
- Clearance Mean ([5]; cycle 1, 72-h IV infusion, UCN-01 17 mg/m^2/24 h, with prednisone): 5.4 mL/h/m^2
- Clearance Mean ([5]; cycle 1, 72-h IV infusion, UCN-01 24 mg/m^2/24 h, with prednisone): 3.1 mL/h/m^2
- Clearance Mean ([5]; cycle 1, 72-h IV infusion, UCN-01 34 mg/m^2/24 h, with prednisone): 4.2 mL/h/m^2
- half-life ([5]; human, plasma, intravenous, half-life, at the MTD, with prednisone): ~18.8 days
- Cmax ([5]; human, plasma, intravenous, mean Cmax, at the MTD, with prednisone): ~12000 ng/mL
- AUC(0-inf) ([5]; human, plasma, iv, AUCinf Mean, cycle 1, 72-h IV infusion, UCN-01 17 mg/m^2/24 h, with prednisone): 3130 µg·h/mL
- Cmax ([5]; human, plasma, iv, Cmax Mean, cycle 1, 72-h IV infusion, UCN-01 17 mg/m^2/24 h, with prednisone): 10000 ng/mL
- clearance ([5]; range over all dose levels (17, 24 and 34 mg/m^2/24 h x 72 h)): 2.13−5.47 mL/h/m^2
